Assay results taken from ChEMBL document CHEMBL4725317 (Bioorg Med Chem Lett, 2020).

Experiments:
[1] = target: T1, Sodium/glucose cotransporter 1 (Homo sapiens) (UniProt P13866); assay: Inhibition of human SGLT1 expressed in CHO cells assessed as reduction in [14C]-methyl-alpha -D-glucopyranoside accumulation at 0.3 uM relative to control; type: cell-based
T1 sequence (whole entry): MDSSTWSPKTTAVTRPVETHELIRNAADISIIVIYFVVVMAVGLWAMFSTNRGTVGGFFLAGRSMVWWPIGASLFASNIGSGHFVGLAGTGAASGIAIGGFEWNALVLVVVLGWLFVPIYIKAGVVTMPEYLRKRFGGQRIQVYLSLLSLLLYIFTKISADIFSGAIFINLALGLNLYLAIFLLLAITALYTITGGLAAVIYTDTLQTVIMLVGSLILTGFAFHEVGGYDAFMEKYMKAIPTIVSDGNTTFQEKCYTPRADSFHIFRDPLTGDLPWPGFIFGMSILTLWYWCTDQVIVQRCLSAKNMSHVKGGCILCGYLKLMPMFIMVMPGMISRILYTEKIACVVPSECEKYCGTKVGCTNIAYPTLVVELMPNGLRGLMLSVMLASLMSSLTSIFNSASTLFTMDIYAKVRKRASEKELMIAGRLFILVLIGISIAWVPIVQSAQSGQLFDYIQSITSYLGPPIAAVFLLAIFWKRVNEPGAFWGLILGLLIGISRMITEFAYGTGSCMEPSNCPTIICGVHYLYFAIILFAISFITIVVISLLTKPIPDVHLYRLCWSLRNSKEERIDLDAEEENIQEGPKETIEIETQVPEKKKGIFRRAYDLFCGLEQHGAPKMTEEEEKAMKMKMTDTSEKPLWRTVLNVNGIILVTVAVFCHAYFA
Method in brief: (§1)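 CHO cells expressing human SGLT1 or SGLT2; inhibition of [14C]methyl D-glucopyranoside (AMG) accumulation measured with test compound at 0.3 μM.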

[2] = target: T2, Sodium/glucose cotransporter 2 (Homo sapiens) (UniProt P31639); assay: Inhibition of human SGLT2 expressed in CHO cells assessed as reduction in [14C]-methyl-alpha -D-glucopyranoside accumulation at 0.3 uM relative to control; type: cell-based; method in brief: as §1
T2 sequence (whole entry): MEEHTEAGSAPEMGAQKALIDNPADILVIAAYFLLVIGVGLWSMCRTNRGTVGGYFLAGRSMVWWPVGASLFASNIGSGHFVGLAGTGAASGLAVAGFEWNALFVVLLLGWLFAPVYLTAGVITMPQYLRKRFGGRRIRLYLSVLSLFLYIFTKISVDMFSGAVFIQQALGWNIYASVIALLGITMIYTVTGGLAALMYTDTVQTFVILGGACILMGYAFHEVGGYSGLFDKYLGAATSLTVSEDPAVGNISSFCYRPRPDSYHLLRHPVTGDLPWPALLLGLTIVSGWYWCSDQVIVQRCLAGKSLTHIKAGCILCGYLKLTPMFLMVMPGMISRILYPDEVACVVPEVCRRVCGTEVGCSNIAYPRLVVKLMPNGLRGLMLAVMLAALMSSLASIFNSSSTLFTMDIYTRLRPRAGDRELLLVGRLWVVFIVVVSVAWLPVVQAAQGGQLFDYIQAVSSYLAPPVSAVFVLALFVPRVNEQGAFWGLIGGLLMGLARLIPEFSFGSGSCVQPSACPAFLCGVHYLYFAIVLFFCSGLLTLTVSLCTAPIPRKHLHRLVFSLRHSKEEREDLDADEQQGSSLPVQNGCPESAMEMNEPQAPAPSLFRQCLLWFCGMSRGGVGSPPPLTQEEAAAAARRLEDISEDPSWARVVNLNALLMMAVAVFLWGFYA

[3] = Stability of compound in human liver microsomes assessed as parent compound remaining at 1 uM measured at 10 mins in presence of NADPH; type: ADME, Microsome; settings: liver microsomes, read-out: Stabilty
Method in brief: (§2)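 Test compound at 1 μM with human, mouse or rat liver microsomes (0.5 mg/ml protein) plus NADPH cofactor; final solvents 0.01% DMSO, 0.05% acetonitrile; percent parent remaining at 10 min. Verapamil, cerivastatin and warfarin as positive controls. SD given when multiple batches were tested.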

[4] = Stability of compound in mouse liver microsomes assessed as parent compound remaining at 1 uM measured at 10 mins in presence of NADPH; type: ADME, Microsome; settings: read-out: Stabilty; method in brief: as §2
[5] = Stability of compound in rat liver microsomes assessed as parent compound remaining at 1 uM measured at 10 mins in presence of NADPH; type: ADME, Microsome; settings: for remaining at 10 min, 1 µM: liver microsomes, read-out: Stabilty; method in brief: as §2
[6] = Clearance in Sprague-Dawley rat at 2 mg/kg, iv or 10 mg/kg, po; type: ADME, organism-based; settings: in vivo
Method in brief: (§3)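 Male Sprague Dawley rats dosed 2 mg/kg IV (vehicle 20% HPbCD) or 10 mg/kg PO (vehicle 0.5% Methocel); pharmacokinetic parameters derived from plasma exposure.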

[7] = Volume of distribution at steady state in Sprague-Dawley rat at 2 mg/kg, iv or 10 mg/kg, po; type: ADME, organism-based; settings: in vivo, read-out: Vdss; method in brief: as §3
[8] = Half life in Sprague-Dawley rat at 2 mg/kg, iv; type: ADME, organism-based; settings: in vivo; method in brief: as §3
[9] = Cmax in Sprague-Dawley rat at 2 mg/kg, iv or 10 mg/kg, po; type: ADME, organism-based; set-up: dose 10 mg/kg; settings: in vivo; method in brief: as §3
[10] = Tmax in Sprague-Dawley rat at 2 mg/kg, iv or 10 mg/kg, po; type: ADME, organism-based; settings: in vivo; method in brief: as §3
[11] = Oral bioavailability in Sprague-Dawley rat at 10 mg/kg; type: ADME, organism-based; settings: in vivo; method in brief: as §3

| Compound | remaining at 10 min, 1 µM [3] [%] | remaining at 10 min, 1 µM [4] [%] | remaining at 10 min, 1 µM [5] [%] | also measured |
| --- | --- | --- | --- | --- |
| COc1cc(OC)c([C@@H]2O[C@H](CO)[C@@](C)(F)[C@H](O)[C@H]2O)cc1Cc1ccc2c(c1)OCCO2 |  |  |  | inhibition [1]: 25%; inhibition [2]: 59% |
| COc1cc(O)c([C@@H]2O[C@H](CO)C(F)(F)[C@H](O)[C@H]2O)cc1Cc1ccc2c(c1)CCO2 | 100 | 91 | 70 |  |
| COc1cc(Cl)c(Cc2cc3ccccc3s2)cc1[C@@H]1O[C@H](CO)C(F)(F)[C@H](O)[C@H]1O | 65 | 37 |  | Stabilty ([5]; microsomes, 10 min, 1 µM): 123% |
| COc1cc(Cl)c(Cc2ccc3c(c2)OCCO3)cc1[C@@H]1O[C@H](CO)C(F)(F)[C@H](O)[C@H]1O |  |  |  | inhibition [1]: 37%; inhibition [2]: 78% |
| COc1cc(O)c([C@@H]2O[C@H](CO)C(F)(F)[C@H](O)[C@H]2O)cc1Cc1cc2ccccc2s1 | 103 | 111 | 98 |  |

More lines, main results first:

| remaining at 10 min, 1 µM [3] [%] | remaining at 10 min, 1 µM [4] [%] | remaining at 10 min, 1 µM [5] [%] | Compound | also measured |
| --- | --- | --- | --- | --- |
| 103 | 98 | 101 | COc1cc(O)c([C@@H]2O[C@H](CO)[C@@](C)(F)[C@H](O)[C@H]2O)cc1Cc1ccc2c(c1)OCCO2 | clearance [6]: 72 mL/min/kg; Vd [7]: 2.41 L/kg; half-life [8]: 91.2 min; Cmax [9]: 274 ng/mL; Tmax [10]: 15 min; bioavailability [11]: 21.8% |
| 74 | 96 | 56 | C[C@]1(F)[C@H](O)[C@@H](O)[C@H](c2cc(Cc3ccc4c(c3)OCCO4)c(Cl)cc2O)O[C@@H]1CO |  |
